Screening data as filed in PubChem.
Only some compounds are listed: those with a hit (about 3.8% of all), similar ones and a draw of the others.
hERG protect: hERG rescue from dofetilide block, primary screen, cell-based, CHO-hERG, FluxOR thallium flux, dofetilide IC70; hit rate 0.51% among 310,000; activation (rescue from dofetilide block), less the hit threshold, % at 10 µM; AID 1511, 2009; dofetilide IC70 present; Voltage-gated inwardly rectifying potassium channel KCNH2 (Homo sapiens), Q12809;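 active = activation above the mean of controls blocked by dofetilide plus 5 SD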;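 also: thallium influx through hERG after potassium depolarization seen as dye fluorescence rise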
KCNK3 inh: human KCNK3 channel inhibitors, primary screen, CHO cells, FluxOR thallium flux, B-score; hit rate 0.84% among 340,000; Potassium channel subfamily K member 3 (Homo sapiens), O14649; B-score at 10 µM; FluxOR fluorescence; active compounds read low;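 active = B-score under library mean minus 4 SD, starting fluorescence ratio at most library mean plus 5 SD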;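 also: more negative B-score means stronger inhibition of thallium flux through KCNK3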
KCNQ1 act: potentiators or activators of KCNQ1 channel, primary screen, cell-based, thallium flux, high-throughput; B-score at 10 µM; hit rate 0.35% among 310,000; Potassium voltage-gated channel subfamily KQT member 1 (Homo sapiens), P51787; AID 2648, 2010; CHO-K1 KCNQ1, thallium flux FluxOR fluorescence; active compounds read high;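 active = fluorescence ratio B-score, a plate-corrected score, at least three library SD, with initial intensity B-score within 5 SD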
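Assay system: CHO-K1 cells stably expressing KCNQ1. Medium: assay buffer for compound exposure, DMSO matched across wells. Timing: 37 °C overnight plating, 90-min dark dye load, 20-min compound pretreatment. Signal: kinetic FluxOR fluorescence, 10 s baseline plus 110 s post-stimulus.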
KCNK9 inh-1: KCNK9 potassium channel inhibitors, primary screen, HEK293 cells, thallium flux. Potassium channel subfamily K member 9 (Homo sapiens), Q9NPC2. FluxOR thallium flux fluorescence; active compounds read low. B-score at 10 µM. hit rate 1.2% among 310,000. AID 488922, 2010;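 active = ratio B-score over 3 SD below the library mean, with starting fluorescence within 5 SD of its mean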;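 also: negative B-score means less thallium flux so channel inhibition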
Kir21 inh: inhibitors of mouse Kir2.1 inward-rectifier potassium channel; B-score at 10 µM; hit rate 0.85% among 310,000; AID 1672, 2009; HEK293-Kir2.1, FluxOR thallium flux fluorescence; active compounds read low;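 active = fluorescence ratio B-score at or below minus 3 SD of library scores, with starting-brightness B-score within 2 SD, cut at about -4.2 in these data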;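 also: channel flux triggered by added potassium and thallium sulfate stimulus; B-score of peak minus minimum fluorescence over baseline after thallium stimulus; more negative B-score means stronger Kir2.1 block with less thallium influx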
KCNQ1 inh: inhibitors of human KCNQ1 channel, primary screen, cell-based, thallium flux, high-throughput | CHO-K1 KCNQ1, FluxOR thallium flux fluorescence; active compounds read high | hit rate 1.3% among 310,000 | B-score at 10 µM | AID 2642, 2010;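 active = compounds whose thallium flux B-score, printed positive for inhibition, exceeds three library SD while starting fluorescence stays within three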;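 also: channel opened by potassium depolarization with thallium stimulus after 20 min compound exposure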
hERG inh: hERG channel inhibition, counter-screen for Kir2.1 inhibitor project, cell-based, thallium flux. shares compounds with Kir21 inh. AID 2236, 2010. hERG-expressing cells. inhibition, % at 10 µM. hit rate 20% among 320;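 also: host cells are CHO cells stably expressing hERG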
KCNK9 inh-2: KCNK9 channel inhibition, selectivity assay for Kir2.1 inhibitor project, cell-based. shares compounds with Kir21 inh. KCNK9-expressing cells, ion flux inhibition. inhibition, % at 10 µM. hit rate 5% among 320. AID 2329, 2010
Kir2-1 patch inh: mouse Kir2.1 channel blockers, Kir2.1 inhibitor project, cell-based, secondary, automated electrophysiology. shares compounds with Kir21 inh. Kir2.1 cells, automated patch-clamp current inhibition. inhibition, % at 25 µM. hit rate 71% among 320. AID 463252, 2010
* marks the source's active call; other numbers are inactive results; i = inactive; . = not tested or not shown. Unless noted, no rule for the calls is given here.

SMILES	hERG protect	KCNK3 inh	KCNQ1 act	KCNK9 inh-1	Kir21 inh	KCNQ1 inh	hERG inh	KCNK9 inh-2	Kir2-1 patch inh
COc1ccc(-c2nc3ccccc3nc2-c2ccccc2)cc1OC	-19	i	i	i	-0.78	i	.	.	.
COc1ccc(-c2cc3nc4c(c(N5CCC6(CC5)OCCO6)n3n2)CCC4)cc1	-20	i	i	i	-0.82	i	.	.	.
O=C(O)Cn1c(-c2ccccn2)nc2ccccc21	-5	i	i	i	0.7	i	.	.	.
CCOc1cc(C)c(Cl)cc1S(=O)(=O)NCc1ccco1	-13	i	i	i	-8*	i	i	i	31%*
O=C(Nc1ccccc1F)NC1CCCCCCC1	-5	i	i	i	0.05	i	.	.	.
CC(=O)N1CC(C)Sc2ccc(S(=O)(=O)NCc3ccccc3Cl)cc21 (stereo unspecified)	-5	i	i	i	-6.1*	i	i	i	i
CN(CC(=O)Nc1ccccc1Br)CC(=O)Nc1ccccc1-c1ccccc1	.	i	.	.	.	.	.	.	.
Cc1ccc(-c2cc(C(=O)Nc3cc(C)on3)c3ccccc3n2)cc1	0	i	i	i	0.31	i	.	.	.
C=CCNCCCCOc1c(Cl)cc(C)cc1Br	-14	i	i	i	-9.3*	i	i	i	48%*
COC(=O)C1=C(C)N(Cc2ccccc2)C(=NCCc2ccccn2)N[C@H]1c1cccc(F)c1	-8	i	i	i	-6.7*	i	i	i	3.0%*
O=C(Nc1ccccc1C(F)(F)F)c1ccsc1	-6	i	i	i	-0.03	i	.	.	.
CCCCN(CCCNC(=O)CN1C(=O)COc2ccc(S(=O)(=O)N3CCC(C)CC3)cc21)Cc1ccccc1	-11	i	i	i	-5.7*	i	i	i	i
N#Cc1c(F)cccc1NCc1cccnc1	-6	i	i	i	0.14	i	.	.	.
CC(NCCC(Cc1ccccc1)c1ccco1)c1ccccc1 (stereo unspecified)	-22	i	i	i	-14*	i	i	i	i
O=C(OCC(=O)N1CCCCC1)c1ccccc1SCC(=O)N1CCCCC1	-10	i	i	i	0.08	i	.	.	.
CCOc1cc(/C=N/O)ccc1OS(=O)(=O)c1ccc(C)cc1	-5	i	i	i	-7.5*	i	i	i	6.7%*
CCOC(=O)C(C)Sc1ccc2nnc(CCNS(=O)(=O)c3ccc(C)cc3)n2n1 (stereo unspecified)	-19	i	i	i	0.95	i	.	.	.
COc1ccc(CN2CCC(C(=O)c3ccc(F)cc3)CC2)cc1	-11	i	i	i	-8*	i	58%*	i	63%*
O=C(NCCc1ccc(Cl)cc1)C1(c2ccccc2)CC1	-11	i	i	i	-9.5*	i	i	i	44%*
O=C(O)c1cc(S(=O)(=O)Nc2cccc(S(=O)(=O)N3CCCC3)c2)ccc1Cl	.	i	.	.	.	.	.	.	.
CC(NS(=O)(=O)c1ccc(Br)s1)c1ccccc1 (stereo unspecified)	-7	i	i	i	-7.4*	i	i	i	44%*
CCn1c(SCc2cccc(C(=O)O)c2)nnc1-c1ccccc1	-6	i	i	i	0.02	i	.	.	.
Cc1ccc2nc(Cl)c(CNCc3ccccc3)cc2c1	-9	i	i	i	-12*	i	i	i	i
COC1CCCN(Cc2nc(Cc3ccccc3F)no2)C1 (stereo unspecified)	-8	i	i	i	0.83	i	.	.	.
O=C(Nc1nnc(C2CC2)s1)c1cc([N+](=O)[O-])ccc1N1CCCCC1	-5	i	i	i	0.53	i	.	.	.
SMILES	hERG protect	KCNK3 inh	KCNQ1 act	KCNK9 inh-1	Kir21 inh	KCNQ1 inh	hERG inh	KCNK9 inh-2	Kir2-1 patch inh
COc1ccc(CCC(C)NCc2cccc(Br)c2)cc1 (stereo unspecified)	-11	i	i	i	-11*	i	i	i	54%*
Cc1ccc(/C(=N/Nc2nc3ccccc3s2)C2=C(O)c3ccccc3C2=O)cc1	-16	i	i	i	4.4	10*	i	i	i
CSc1ccc(S(=O)(=O)NC(C)c2ccccc2)cc1 (stereo unspecified)	-8	i	i	i	-7.3*	i	i	i	63%*
COc1ccc(CNCC(O)COc2ccc(C)cc2[N+](=O)[O-])cc1 (stereo unspecified)	-14	i	i	i	-8.7*	i	i	i	61%*
Cc1sc2ncnc(N3CCC(C)CC3)c2c1C	-12	i	i	i	1.5	i	.	.	.
COc1ccccc1CNC(=O)C/C(C)=N/NC(=O)COc1ccc(C)cc1Br	-3	i	i	i	1.1	i	.	.	.
CCOC(=O)C1CCN(Cc2c(F)cccc2Cl)CC1	-10	i	i	i	0.6	i	.	.	.
Nc1nc(C2CC2)c(Sc2sc(N)nc2C2CC2)s1	-8	i	i	i	-8.2*	i	i	i	6.1%*
Cc1ccc(S(=O)(=O)NC(C)c2ccccc2)cc1[N+](=O)[O-] (stereo unspecified)	-3	i	i	i	-8*	i	i	i	30%*
CN1CCC(N(C)C(=O)c2cc(=O)c3ccccc3o2)CC1	-8	i	i	i	-0.06	i	i	i	i
O=C(CN(C(=O)c1ccccc1)N1C(=O)CCC1=O)c1cccs1	-4	i	i	i	0.82	i	.	.	.
CN(C)c1ccc(C(=O)c2ccc(O)cc2O)cc1	-7	i	i	i	4.8	i	i	i	i
NS(=O)(=O)c1ccc(CCNCc2ccccc2OCc2ccc(Cl)cc2)cc1	-15	i	i	i	-8.2*	i	65%*	i	31%*
COc1ccc(N2CSC3=C(C#N)C(c4cccc(OC)c4OC)CC(=O)N3C2)cc1 (stereo unspecified)	-9	i	i	i	0.34	i	.	.	.
C=CCNc1nc(NCc2ccccc2)c(C#N)c2c1CN(C)CC2	-14	i	i	i	-6.8*	i	64%*	i	1.6%*
